Reference: ChEMBL document CHEMBL4425177, “Effects of stereochemistry, saturation, and hydrocarbon chain length on the ability of synthetic constrained azacyclic sphingolipids to trigger nutrient transporter down-regulation, vacuolation, and cell death” (Bioorg Med Chem, 2016)

What was measured:
[1] = test system: FL5.12; assay: Downregulation of CD98 expression level in mouse FL5.12A cells at 2.5 uM measured at 3 hrs by flow cytometric analysis; type: functional
Procedure, shortened: (§1)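 FL5.12 cells treated at 2.5 µM. Nutrient transporter loss measured as mean ± SEM. Vacuolation scored semi-quantitatively from 0 to 84, roughly twice the percent of cytosol occupied by vacuoles, mean ± SEM.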

[2] = test system: FL5.12; assay: Induction of vacuolation in mouse FL5.12A cells assessed as vacuolation score at 2.5 uM measured at 3 hrs by fluorescence microscopic analysis; type: functional; procedure, shortened: as §1
[3] = test system: FL5.12; assay: Cytotoxicity against mouse FL5.12A cells after 48 hrs by DAPI staining-based flow cytometric analysis; type: functional, cell-based; conditions: FL5.12, 48 h
[4] = test system: FL5.12; assay: Downregulation of CD98 expression level in mouse FL5.12A cells at 50 uM measured at 3 hrs by flow cytometric analysis
[5] = test system: FL5.12; assay: Induction of vacuolation in mouse FL5.12A cells assessed as vacuolation score at 50 uM measured at 3 hrs by fluorescence microscopic analysis; type: functional
[6] = test system: FL5.12; assay: Downregulation of CD98 expression level in mouse FL5.12A cells at 30 uM measured at 3 hrs by flow cytometric analysis; type: functional
[7] = test system: FL5.12; assay: Induction of vacuolation in mouse FL5.12A cells assessed as vacuolation score at 30 uM measured at 3 hrs by fluorescence microscopic analysis; type: functional

`CCCC/C=C/c1ccc(CO[C@@H]2CN[C@@H](CO)C2)cc1.Cl` gave an Activity [1] of 30%, an Activity [2] of 0 and an IC50 [3] of 5.5 µM.

`CCCCCCCCCCCCC/C=C/[C@@H](O)[C@H](CO)N(C)C` [DIMETHYLSPINGOSINE] was tested, and the Activity [1] was 69%, the Activity [2] was 72 and the IC50 [3] was 0.8 µM.

For `CCCCCCCCCCCCO[C@H]1CN[C@H](CO)C1.Cl`, the Activity [1] was 45%, the Activity [2] was 36 and the IC50 [3] was 2.5 µM.

Compound `CCCCCCCCCCCCc1ccc(CO[C@@H]2CN[C@@H](CO)C2)cc1.Cl` has an Activity [1] of 13%, an Activity [2] of 3 and an IC50 [3] of 10.1 µM.

`CCCCCCCCCCCC/C=C/c1ccc(CO[C@@H]2CN[C@@H](CO)C2)cc1.Cl` was tested, and the Activity [1] was 19%, the Activity [2] was 8 and the IC50 [3] was 5.1 µM.

Compound `CCCCCCCCCCCCCCC[C@@H](O)[C@@H](N)CO` [DIHYDROSPINGOSINE] has an Activity [1] of 47%, an Activity [2] of 38 and an IC50 [3] of 3.5 µM.

`CCCCCCCCc1ccc([C@@H]2CCN[C@H]2CO)cc1.Cl` showed an Activity [1] of 47%, an Activity [2] of 53 and an IC50 [3] of 1.7 µM.

In the case of `CCCCCC/C=C/c1ccc(CO[C@@H]2CN[C@@H](CO)C2)cc1.Cl`, the Activity [1] is reported as 64%, the Activity [2] is reported as 27 and the IC50 [3] is reported as 1.4 µM.

`CCCCCCCCCCCCCCc1ccc(CO[C@H]2CN[C@H](CO)C2)cc1.Cl` was tested, and the Activity [1] was 19%, the Activity [2] was 3 and the IC50 [3] was 5.7 µM.

In the case of `CCCCCCCCCC/C=C/c1ccc(CO[C@H]2CN[C@H](CO)C2)cc1.Cl`, the Activity [1] is reported as 40%, the Activity [2] is reported as 76 and the IC50 [3] is reported as 2.4 µM.

`CCCCCC/C=C/c1ccc([C@H]2CCN[C@@H]2CO)cc1.Cl` gave an Activity [1] of 58%, an Activity [2] of 84 and an IC50 [3] of 1.7 µM.

`CCCCCCCCC/C=C/CO[C@@H]1CN[C@@H](CO)C1.Cl` showed an Activity [1] of 34%, an Activity [2] of 9 and an IC50 [3] of 2.6 µM.

`CCCCCCCCCCCCC/C=C/[C@@H](O)[C@H](CO)NC(C)=O` (stereo in doubt; 9) gave an Activity [4] of 47%, an Activity [5] of 0 and an IC50 [3] of 33 µM.

`CCCCCCCCCC/C=C/c1ccc(CO[C@@H]2CN[C@@H](CO)C2)cc1.Cl` was tested, and the Activity [1] was 52%, the Activity [2] was 33 and the IC50 [3] was 2.8 µM.

`CCCCCCCCCCCCc1ccc(CO[C@H]2CN[C@H](CO)C2)cc1.Cl` was tested, and the Activity [1] was 14%, the Activity [2] was 30 and the IC50 [3] was 3.9 µM.

With `CCCCCCCCCCCC/C=C/c1ccc(CO[C@H]2CN[C@H](CO)C2)cc1.Cl` the Activity [1] was 20%, the Activity [2] was 1 and the IC50 [3] was 7.3 µM.

With `CCCCCCc1ccc(CO[C@@H]2CN[C@@H](CO)C2)cc1.Cl` the Activity [1] was 30%, the Activity [2] was 0 and the IC50 [3] was 2.7 µM.

Work on `CCCCCC/C=C/c1ccc([C@H]2CCN(C(C)=O)[C@@H]2CO)cc1` yielded an Activity [1] of 40%, an Activity [2] of 2 and an IC50 [3] of 46.2 µM.

Work on `CCCCCCCCc1ccc(CO[C@H]2C[C@H](CO)N(C(=N)N)C2)cc1.Cl.Cl` yielded an Activity [6] of 35%, an Activity [7] of 0 and an IC50 [3] of 14.2 µM.

Compound `CCCCCCCCCCCCO[C@@H]1CN[C@@H](CO)C1.Cl` has an Activity [1] of 57%, an Activity [2] of 53 and an IC50 [3] of 1.2 µM.

Work on `CCCC/C=C/c1ccc(CO[C@H]2CN[C@H](CO)C2)cc1.Cl` yielded an Activity [1] of 9%, an Activity [2] of 5 and an IC50 [3] of 5.7 µM.

For `CCCCCCCCc1ccc(CO[C@@H]2CN[C@@H](CO)C2)cc1.Cl`, the Activity [1] was 63%, the Activity [2] was 33 and the IC50 [3] was 2 µM.

`CCCCCCCCc1ccc([C@H]2CCN[C@@H]2CO)cc1.Cl` showed an Activity [1] of 54%, an Activity [2] of 81 and an IC50 [3] of 1.9 µM.

For `CCCCCCCCC/C=C/CO[C@H]1CN[C@H](CO)C1.Cl`, the Activity [1] was 30%, the Activity [2] was 20 and the IC50 [3] was 3.3 µM.

For `CCCCCCCCCCCCC/C=C/[C@@H](O)[C@@H](N)CO` [SPHINGOSINE], the Activity [1] was 48%, the Activity [2] was 57 and the IC50 [3] was 3.6 µM.

For `CCCCCCCCc1ccc([C@H]2CCN(C(C)=O)[C@@H]2CO)cc1`, the Activity [1] was 40%, the Activity [2] was 0 and the IC50 [3] was 39.7 µM.

Work on `CCCCCCCCCCCCCCc1ccc(CO[C@@H]2CN[C@@H](CO)C2)cc1.Cl` yielded an Activity [1] of 12%, an Activity [2] of 4 and an IC50 [3] of 10.5 µM.

For `CCCCCCCCc1ccc(CO[C@@H]2C[C@@H](CO)N(C(=N)N)C2)cc1.Cl.Cl`, the Activity [6] was 34%, the Activity [7] was 0 and the IC50 [3] was 17.3 µM.

Work on `CCCCCC/C=C/c1ccc(CO[C@H]2CN[C@H](CO)C2)cc1.Cl` yielded an Activity [1] of 41%, an Activity [2] of 70 and an IC50 [3] of 2.4 µM.

Work on `CCCCCCCCc1ccc(CO[C@H]2C[C@H](CO)N(C(C)=O)C2)cc1` yielded an Activity [4] of 37%, an Activity [5] of 1 and an IC50 [3] of 29.7 µM.

Work on `CCCCCC/C=C/c1ccc(CO[C@H]2C[C@H](CO)N(C)C2)cc1.Cl` yielded an Activity [1] of 31%, an Activity [2] of 26 and an IC50 [3] of 1.9 µM.

`CCCCCCCCCCc1ccc(CO[C@H]2CN[C@H](CO)C2)cc1.Cl` gave an Activity [1] of 28%, an Activity [2] of 36 and an IC50 [3] of 3.6 µM.

Work on `CCCCCCCCc1ccc(CCC(N)(CO)CO)cc1` [FINGOLIMOD] yielded an Activity [1] of 68%, an Activity [2] of 82 and an IC50 [3] of 2.4 µM.

`CCCCCCCCc1ccc(CO[C@H]2CN[C@H](CO)C2)cc1.Cl` showed an Activity [1] of 48%, an Activity [2] of 47 and an IC50 [3] of 3 µM.
